Consider 19 compounds from ChEMBL document CHEMBL3425464, “HM30181 Derivatives as Novel Potent and Selective Inhibitors of the Breast Cancer Resistance Protein (BCRP/ABCG2)” (J Med Chem, 2015).

As a reminder, the solubility is the dissolved amount per volume that the medium holds. A word on the inhibition: it is the relative decrease from the control value, in per cent. What is called IC50 is the concentration at which inhibition is half-maximal.

The target of one data set is T1, BCRP (ABCG2) (Homo sapiens, UniProt Q9UNQ0).
T1 sequence (Q9UNQ0 whole entry): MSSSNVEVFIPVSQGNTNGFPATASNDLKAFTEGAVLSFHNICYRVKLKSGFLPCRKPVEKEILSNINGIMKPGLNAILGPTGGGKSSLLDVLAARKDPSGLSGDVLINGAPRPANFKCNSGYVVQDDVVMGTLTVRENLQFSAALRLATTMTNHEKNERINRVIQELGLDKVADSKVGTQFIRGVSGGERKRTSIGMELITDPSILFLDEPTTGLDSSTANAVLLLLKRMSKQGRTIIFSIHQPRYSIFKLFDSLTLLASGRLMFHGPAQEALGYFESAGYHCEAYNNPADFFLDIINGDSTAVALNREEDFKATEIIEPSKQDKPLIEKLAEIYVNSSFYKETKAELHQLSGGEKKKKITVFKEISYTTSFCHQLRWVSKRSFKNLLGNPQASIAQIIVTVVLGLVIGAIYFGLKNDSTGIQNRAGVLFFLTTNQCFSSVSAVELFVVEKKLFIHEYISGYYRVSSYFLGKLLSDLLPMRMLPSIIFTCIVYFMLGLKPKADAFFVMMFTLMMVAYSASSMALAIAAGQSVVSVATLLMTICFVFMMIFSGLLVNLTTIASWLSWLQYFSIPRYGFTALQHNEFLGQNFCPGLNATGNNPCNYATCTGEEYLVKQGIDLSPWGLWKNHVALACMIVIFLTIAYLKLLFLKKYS
In words: Inhibition of GFP-tagged human BCRP expressed in MDCK2 cells pre-incubated for 30 mins followed by Hoechst 33342 addition and further incubated for 120 mins by Hoechst 33342 accumulation assay relative to XR9577. In kind it is cell-based, MDCK-II. As to conditions: MDCK2 cells expressing GFP-tagged human BCRP, probe Hoechst 33342, read-out: Imax; call rule not given here.

Data set [1] is described as follows: Solubility in DMSO. The data set is classed as physicochemical.
Data set [2] is described as follows: Solubility in water. In kind it is physicochemical. As to conditions: buffer.
In another data set the target is ABCB1 (P-gp) (Homo sapiens, UniProt P08183). In words: Inhibition of ABCB1 in human A2780adr cells at 10 uM pre-incubated for 30 mins followed by calcein AM addition and further incubated for 60 mins by calcein AM assay. The data set is classed as cell-based, A2780 ADR. The conditions noted are these: probe calcein AM.
ABCB1 (P-gp), sequence (P08183 whole entry): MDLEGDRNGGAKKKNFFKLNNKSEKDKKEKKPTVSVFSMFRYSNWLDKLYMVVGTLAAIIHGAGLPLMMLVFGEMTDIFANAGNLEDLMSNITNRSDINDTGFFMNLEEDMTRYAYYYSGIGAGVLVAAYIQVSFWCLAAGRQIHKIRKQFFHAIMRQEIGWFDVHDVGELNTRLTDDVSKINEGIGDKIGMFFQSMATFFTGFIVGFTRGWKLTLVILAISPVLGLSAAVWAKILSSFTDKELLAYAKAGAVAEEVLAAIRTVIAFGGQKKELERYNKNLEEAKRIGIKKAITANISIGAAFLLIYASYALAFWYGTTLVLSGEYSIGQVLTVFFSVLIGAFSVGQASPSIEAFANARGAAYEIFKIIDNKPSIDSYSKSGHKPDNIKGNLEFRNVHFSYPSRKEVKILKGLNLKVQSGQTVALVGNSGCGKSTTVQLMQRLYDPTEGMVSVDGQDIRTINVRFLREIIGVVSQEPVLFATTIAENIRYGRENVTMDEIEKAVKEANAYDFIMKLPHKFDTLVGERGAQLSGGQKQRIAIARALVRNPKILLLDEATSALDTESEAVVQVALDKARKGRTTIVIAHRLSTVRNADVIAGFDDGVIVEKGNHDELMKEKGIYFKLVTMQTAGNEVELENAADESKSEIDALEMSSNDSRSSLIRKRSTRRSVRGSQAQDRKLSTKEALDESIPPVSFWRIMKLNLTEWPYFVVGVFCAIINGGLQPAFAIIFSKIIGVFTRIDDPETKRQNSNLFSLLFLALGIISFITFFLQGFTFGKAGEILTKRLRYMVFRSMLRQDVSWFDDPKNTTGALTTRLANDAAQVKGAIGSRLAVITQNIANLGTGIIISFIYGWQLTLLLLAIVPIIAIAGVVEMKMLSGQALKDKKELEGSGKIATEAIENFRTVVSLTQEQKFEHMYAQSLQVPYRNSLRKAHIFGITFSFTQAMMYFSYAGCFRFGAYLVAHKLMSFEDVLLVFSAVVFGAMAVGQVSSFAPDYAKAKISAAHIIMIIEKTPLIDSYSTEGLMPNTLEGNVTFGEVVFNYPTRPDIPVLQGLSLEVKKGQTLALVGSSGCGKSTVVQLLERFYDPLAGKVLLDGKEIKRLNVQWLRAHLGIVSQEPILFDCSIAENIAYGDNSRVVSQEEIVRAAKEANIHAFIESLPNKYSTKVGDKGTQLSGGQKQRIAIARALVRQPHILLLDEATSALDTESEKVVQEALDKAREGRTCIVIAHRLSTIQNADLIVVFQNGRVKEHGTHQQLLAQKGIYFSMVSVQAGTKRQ
Data set [3] addresses T2, Broad substrate specificity ATP-binding cassette transporter ABCG2 (Homo sapiens, UniProt Q9UNQ0).
T2 sequence (Q9UNQ0 whole entry): T1 sequence (Q9UNQ0 whole entry)
In words: Inhibition of GFP-tagged human BCRP expressed in MDCK2 cells pre-incubated for 30 mins followed by Hoechst 33342 addition and further incubated for 120 mins by Hoechst 33342 accumulation assay. In kind it is cell-based, MDCK-II. The gist of the method:
(§1)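 MDCK II cells stably carrying human BCRP cDNA C-terminally fused to GFP are washed in KHB, pH 7.4. About 30,000 cells/well are preincubated 30 min at 37 °C with compound up to 10 μM (DMSO ≤0.1%, methanol ≤5% for poorly soluble compounds). Hoechst 33342 is added from a 10 μM solution, and fluorescence (ex 355/em 460) is read every 60 s for 120 min. The steady-state mean (100–109 min) is fitted to a four-parameter logistic curve.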

Data set [4] deals with Multidrug resistance-associated protein 1 (Homo sapiens, UniProt P33527). In words: Inhibition of MRP1 in human H69AR cells at 10 uM pre-incubated for 30 mins followed by calcein AM addition and further incubated for 60 mins by calcein AM assay. The conditions noted are these: 1 h.
Multidrug resistance-associated protein 1, sequence (P33527 whole entry): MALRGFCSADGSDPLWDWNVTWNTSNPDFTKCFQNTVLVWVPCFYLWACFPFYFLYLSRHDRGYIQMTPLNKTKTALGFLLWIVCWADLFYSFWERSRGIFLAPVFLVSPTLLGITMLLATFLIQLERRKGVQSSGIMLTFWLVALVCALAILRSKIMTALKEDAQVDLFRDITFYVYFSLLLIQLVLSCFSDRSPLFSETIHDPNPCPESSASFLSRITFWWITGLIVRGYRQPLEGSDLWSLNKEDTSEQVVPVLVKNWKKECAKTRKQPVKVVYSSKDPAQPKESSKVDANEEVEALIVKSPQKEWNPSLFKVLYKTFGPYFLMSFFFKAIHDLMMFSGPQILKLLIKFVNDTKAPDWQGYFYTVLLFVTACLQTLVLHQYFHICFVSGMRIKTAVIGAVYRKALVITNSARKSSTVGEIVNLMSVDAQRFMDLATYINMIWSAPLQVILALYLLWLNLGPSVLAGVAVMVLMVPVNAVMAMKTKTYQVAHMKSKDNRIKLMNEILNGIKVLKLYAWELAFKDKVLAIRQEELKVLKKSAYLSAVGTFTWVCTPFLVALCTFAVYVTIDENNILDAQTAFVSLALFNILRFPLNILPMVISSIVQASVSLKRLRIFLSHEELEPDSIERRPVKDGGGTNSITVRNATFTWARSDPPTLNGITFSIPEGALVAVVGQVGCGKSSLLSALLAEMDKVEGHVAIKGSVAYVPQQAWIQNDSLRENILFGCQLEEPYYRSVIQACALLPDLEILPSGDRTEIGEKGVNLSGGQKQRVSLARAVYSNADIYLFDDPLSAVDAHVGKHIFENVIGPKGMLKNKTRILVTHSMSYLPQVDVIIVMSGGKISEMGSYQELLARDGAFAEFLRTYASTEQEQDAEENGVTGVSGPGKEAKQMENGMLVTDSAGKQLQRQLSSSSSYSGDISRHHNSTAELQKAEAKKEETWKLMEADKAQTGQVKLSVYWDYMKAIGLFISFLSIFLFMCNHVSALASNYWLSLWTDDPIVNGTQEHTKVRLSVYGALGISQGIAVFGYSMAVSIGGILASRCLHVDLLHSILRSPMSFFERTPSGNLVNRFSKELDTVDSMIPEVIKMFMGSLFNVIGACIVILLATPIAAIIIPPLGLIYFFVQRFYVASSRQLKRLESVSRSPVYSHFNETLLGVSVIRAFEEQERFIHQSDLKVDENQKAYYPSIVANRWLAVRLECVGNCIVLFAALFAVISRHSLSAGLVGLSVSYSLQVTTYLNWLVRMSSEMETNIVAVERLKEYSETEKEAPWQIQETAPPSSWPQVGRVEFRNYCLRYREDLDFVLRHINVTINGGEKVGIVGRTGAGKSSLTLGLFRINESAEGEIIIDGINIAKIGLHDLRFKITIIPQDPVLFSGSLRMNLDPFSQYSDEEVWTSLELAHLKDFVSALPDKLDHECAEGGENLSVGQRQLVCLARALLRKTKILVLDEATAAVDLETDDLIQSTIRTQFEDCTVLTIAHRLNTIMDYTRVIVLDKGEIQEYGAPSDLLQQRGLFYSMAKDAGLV
In data set [5] the target is T2, Broad substrate specificity ATP-binding cassette transporter ABCG2. The experiment in a line: Inhibition of GFP-tagged human BCRP expressed in MDCK2 cells up to 10 uM pre-incubated for 30 mins followed by Hoechst 33342 addition and further incubated for 120 mins by Hoechst 33342 accumulation assay. In kind it is cell-based. As to conditions: mdck-ii, 2 h. The gist of the method:
as §1

For data set [6], the target named is ATP-dependent translocase ABCB1 (Homo sapiens, UniProt P08183). The experiment in a line: Inhibition of ABCB1 in human A2780adr cells pre-incubated for 30 mins followed by calcein AM addition and further incubated for 60 mins by calcein AM assay. In kind it is cell-based, A2780 ADR.
ATP-dependent translocase ABCB1, sequence (P08183 whole entry): as the sequence (P08183 whole entry) above

As to `CCCc1ccc(-n2nnc(-c3ccccc3NC(=O)c3ccc([N+](=O)[O-])cc3)n2)cc1`, the Emax at 2 h at BCRP (ABCG2) is 63%. The solubility in data set [1] was over 10 mM; in data set [2] it was “Insoluble”. Besides, the inhibition at 1 h, 10 µM on ABCB1 (P-gp) was under 25%. The compound further had an IC50 in data set [3] of 184 nM. For the same compound, the “inhibition (INH)” value in data set [4] is reported as “Not Active”.

For the compound `O=C(Nc1ccccc1-c1nnn(-c2ccc(C(F)(F)F)cc2)n1)c1ccc([N+](=O)[O-])cc1`, the solubility was over 10 mM in data set [1] and “Insoluble” in data set [2]. Besides, the “inhibition (INH)” value in data set [5] and in data set [4] was “Not Active” each time. The inhibition at 1 h, 10 µM on ABCB1 (P-gp) was under 25%.

On to `Cc1ccc(-n2nnc(-c3ccccc3NC(=O)c3ccc([N+](=O)[O-])cc3)n2)cc1`, for which the Emax at 2 h on BCRP (ABCG2) stood at 71%. The figures for the solubility in data set [1] and in data set [2] were over 10 mM and “Insoluble”, respectively. Moreover, the inhibition at 1 h, 10 µM on ABCB1 (P-gp) is under 25%. Moreover, the IC50 in data set [3] was 100 nM. The “inhibition (INH)” value in data set [4] is listed as “Not Active”.

On to `CCOc1ccc(-n2nnc(-c3ccccc3NC(=O)c3ccc([N+](=O)[O-])cc3)n2)cc1`, for which the solubility in data set [1] was over 10 mM; in data set [2], “Insoluble”. Besides, the “inhibition (INH)” value in data set [5] and in data set [4] was “Not Active” each time. In addition, the inhibition at 1 h, 10 µM at ABCB1 (P-gp) is under 25%.

`COc1ccccc1-n1nnc(-c2ccccc2NC(=O)c2ccc([N+](=O)[O-])cc2)n1`: the Emax at 2 h on BCRP (ABCG2) came to 102%. In addition, the solubility was over 10 mM in data set [1] and “Insoluble” in data set [2]. Moreover, on ABCB1 (P-gp), the inhibition at 1 h, 10 µM was under 25%. The same compound registered a 50% inhibitory concentration (IC50) in data set [3] of 261 nM. In addition, the “inhibition (INH)” value in data set [4] is “Not Active”.

With `COc1cccc(-n2nnc(-c3ccccc3NC(=O)c3ccc([N+](=O)[O-])cc3)n2)c1`, at BCRP (ABCG2), the Emax at 2 h was 58%. For the same compound, the solubility in data set [1] was over 10 mM; in data set [2], “Insoluble”. Moreover, at ABCB1 (P-gp), the inhibition at 1 h, 10 µM was under 25%. In addition, the IC50 in data set [3] was 78.9 nM. Further, the “inhibition (INH)” value in data set [4] is given as “Not Active”.

For `COc1ccc(-n2nnc(-c3ccccc3NC(=O)c3ccc([N+](=O)[O-])cc3)n2)cc1`, the Emax at 2 h at BCRP (ABCG2) stood at 61%. Besides, the results for the solubility in data set [1] and in data set [2] were over 10 mM and “Insoluble”, respectively. Besides, the inhibition at 1 h, 10 µM on ABCB1 (P-gp) is under 25%. The compound also had an IC50 in data set [3] of 118 nM. For the same compound, in data set [4], the “inhibition (INH)” value is on record as “Not Active”.

Take `CCCc1ccc(-n2nnc(-c3ccccc3NC(=O)c3ccc(C(F)(F)F)cc3)n2)cc1`: the solubility in data set [1] is over 10 mM; in data set [2], “Insoluble”. Moreover, the “inhibition (INH)” value in data set [5] and in data set [4] was “Not Active” throughout. The inhibition at 1 h, 10 µM at ABCB1 (P-gp) is under 25%.

Regarding `O=C(Nc1ccccc1-c1nnn(-c2ccc(C(F)(F)F)cc2)n1)c1ccc(C(F)(F)F)cc1`, the values for the solubility in data set [1] and in data set [2] were over 10 mM and “Insoluble”, respectively. For the same compound, the “inhibition (INH)” value in data set [5] and in data set [4] was “Not Active” throughout. Moreover, the inhibition at 1 h, 10 µM at ABCB1 (P-gp) is under 25%.

As to `Cc1ccc(-n2nnc(-c3ccccc3NC(=O)c3ccc(C(F)(F)F)cc3)n2)cc1`, the Emax at 2 h on BCRP (ABCG2) was found to be 65%. Moreover, the values for the solubility in data set [1] and in data set [2] were over 10 mM and “Insoluble”, respectively. Moreover, at ABCB1 (P-gp), the inhibition at 1 h, 10 µM is under 25%. The same compound had an IC50 in data set [3] of 137 nM. Further, the “inhibition (INH)” value in data set [4] was “Not Active”.

As for `CCOc1ccc(-n2nnc(-c3ccccc3NC(=O)c3ccc(C(F)(F)F)cc3)n2)cc1`, the values for the solubility in data set [1] and in data set [2] were over 10 mM and “Insoluble”, respectively. Moreover, the “inhibition (INH)” value in data set [5] and in data set [4] was “Not Active” in each case. Also, the inhibition at 1 h, 10 µM at ABCB1 (P-gp) was under 25%.

In the case of `COc1ccccc1-n1nnc(-c2ccccc2NC(=O)c2ccc(C(F)(F)F)cc2)n1`, the Emax at 2 h at BCRP (ABCG2) was found to be 100%. Besides, the values for the solubility in data set [1] and in data set [2] were over 10 mM and “Insoluble”, respectively. In addition, the results for the IC50 in data set [6] and in data set [3] were 11000 nM and 451 nM, respectively. Also, the inhibition at 1 h, 10 µM on ABCB1 (P-gp) is at least 25%. For the same compound, the “inhibition (INH)” value in data set [4] is “Not Active”.

With `COc1cccc(-n2nnc(-c3ccccc3NC(=O)c3ccc(C(F)(F)F)cc3)n2)c1`, at BCRP (ABCG2), the Emax at 2 h is 100%. For the same compound, the solubility in data set [1] was over 10 mM; in data set [2], “Insoluble”. For the same compound, at ABCB1 (P-gp), the inhibition at 1 h, 10 µM is under 25%. The same compound returned an IC50 in data set [3] of 11200 nM. Besides, in data set [4], the “inhibition (INH)” value is “Not Active”.

Regarding `COc1ccc(-n2nnc(-c3ccccc3NC(=O)c3ccc(C(F)(F)F)cc3)n2)cc1`, at BCRP (ABCG2), the Emax at 2 h is 93%. Besides, the values for the solubility in data set [1] and in data set [2] were over 10 mM and “Insoluble”, respectively. In addition, the inhibition at 1 h, 10 µM on ABCB1 (P-gp) was under 25%. In data set [3], the IC50 came to 106 nM. Further, in data set [4], the “inhibition (INH)” value was “Not Active”.

For the compound `COc1ccc(C(=O)Nc2ccccc2-c2nnn(-c3ccc(C(F)(F)F)cc3)n2)cc1OC`, the Emax at 2 h on BCRP (ABCG2) was found to be 85%. Moreover, the solubility in data set [1] was over 10 mM; in data set [2], “Insoluble”. In addition, on ABCB1 (P-gp), the inhibition at 1 h, 10 µM is under 25%. The IC50 in data set [3] is 269 nM. The “inhibition (INH)” value in data set [4] was “Not Active”.

As for `CCOc1ccc(-n2nnc(-c3ccccc3NC(=O)c3ccc(OC)c(OC)c3)n2)cc1`, on BCRP (ABCG2), the Emax at 2 h is 106%. Besides, the solubility in data set [1] is over 10 mM; in data set [2] it was “Insoluble”. Further, the IC50 in data set [6] was 32800 nM; in data set [3], 201 nM. Besides, the inhibition at 1 h, 10 µM at ABCB1 (P-gp) is at least 25%. Besides, in data set [4], the “inhibition (INH)” value is listed as “Not Active”.

On to `COc1ccc(-n2nnc(-c3ccccc3NC(=O)c3ccc(OC)c(OC)c3)n2)cc1`, for which the Emax at 2 h at BCRP (ABCG2) stood at 107%. Also, the solubility in data set [1] was over 10 mM; in data set [2], “Insoluble”. The IC50 in data set [6] is 37200 nM; in data set [3], 117 nM. Also, at ABCB1 (P-gp), the inhibition at 1 h, 10 µM is at least 25%. In addition, in data set [4], the “inhibition (INH)” value is given as “Not Active”.

As for `COc1ccc(C(=O)Nc2ccccc2-c2nnn(-c3ccccc3OC)n2)cc1`, the Emax at 2 h on BCRP (ABCG2) was 88%. In addition, the solubility was over 10 mM in data set [1] and “Insoluble” in data set [2]. Moreover, the values for the IC50 in data set [6] and in data set [3] were 7730 nM and 180 nM, respectively. Further, the inhibition at 1 h, 10 µM on ABCB1 (P-gp) was at least 25%. The “inhibition (INH)” value in data set [4] is given as “Not Active”.

Regarding `O=C(Nc1ccccc1C(=O)Nc1ccc(CCN2CCc3ccccc3C2)cc1)c1cnc2ccccc2c1`, the IC50 in data set [3] was found to be 721 nM.
